Reference: ChEMBL document CHEMBL2311475, “Highly solvatochromic fluorescent naphthalimides: design, synthesis, photophysical properties and fluorescence switch-on sensing of ct-DNA” (Bioorg Med Chem Lett, 2013)
The source made the active and inactive calls. No cut-off for these calls is given here.

Experiments:
Format in all cases: nucleic-acid assay
Conditions in all cases: Bos taurus
DNA [1] = assay: Binding affinity to calf thymus DNA at 1:0.67 to 1:2 DNA:compound ratio by UV-Vis spectrophotometric analysis
How it was run: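 Absorption spectra of the probe were recorded in aqueous phosphate buffer, pH 7.0, while ct-DNA was added gradually. Shifts in band position and changes in intensity were followed.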

DNA [2] = assay: Displacement of ethidium bromide from calf thymus DNA at 3.5 to 75 uM by fluorescence spectrophotometric analysis
DNA [3] = assay: Binding affinity to calf thymus DNA at 1:1 compound:DNA ratio by fluorescence titration method
How it was run: (§1)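 Fluorescence titration: probe held at 30 μM in aqueous phosphate buffer, pH 7.0, at room temperature, with increasing concentrations of ct-DNA added. Emission spectra were recorded at each step.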

DNA [4] = assay: Binding affinity to calf thymus DNA at 30 uM by fluorescence titration method; how it was run: as §1
DNA [5] = assay: Binding affinity to calf thymus DNA assessed melting temperature at 1:0.5 compound:DNA ratio by thermal denaturation assay (reference value: 65.83 degC)
DNA [6] = assay: Binding affinity to calf thymus DNA assessed melting temperature at 1:1 compound:DNA ratio by thermal denaturation assay (reference value: 65.83 degC)
DNA [7] = assay: Binding affinity to calf thymus DNA assessed melting temperature at 1:1.5 compound:DNA ratio by thermal denaturation assay (reference value: 65.83 degC)
DNA [8] = assay: Binding affinity to calf thymus DNA at 30 uM by in presence of increasing concentration of DNA by Benesi-Hildebrand plot analysis
DNA [9] = assay: Binding affinity to calf thymus DNA assessed melting temperature at 2:1 compound:DNA ratio by thermal denaturation assay (reference value: 65.83 degC)

## C#CCN1C(=O)c2cccc3c(C#Cc4ccc(N(C)C)cc4)ccc(c23)C1=O
DNA [1]
  Activity: inactive
DNA [2]
  Activity: inactive
DNA [3]
  Activity: Active

## C#CCN1C(=O)c2cccc3c(C#Cc4ccc(C#N)cc4)ccc(c23)C1=O
DNA [4]
  Activity: Active
DNA [5]
  Tm: 65.6 °C
DNA [6]
  Tm: 64.9 °C
DNA [7]
  Tm: 64.3 °C
DNA [1]
  Activity: inactive
DNA [2]
  Activity: inactive
DNA [8]
  K: 3.98 ×10⁴ /M
DNA [9]
  Tm: 63.2 °C
